From ChEMBL document CHEMBL3585281, “Antibacterial Labdane Diterpenoids from Vitex vestita” (2015)
In brackets after ≈: the same amount, converted by molar mass.

Experiments:
Format in all cases: functional
Listeria monocytogenes [1] = test: Antibacterial activity against Listeria monocytogenes N851 after 18 hrs by agar dilution method; conditions: N851, 18 h
Summary of the method: (§1)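 Agar-dilution MIC against Gram-positive strains. Compounds in DMSO, geometric dilutions giving final 100−0.75 mg/L in Mueller Hinton agar. Strains grown 18 h at 37 °C in trypticase soy broth, diluted in sterile water, spotted by Steers inoculator (about 1000 UFC/spot). Plates incubated 18 h at 37 °C; DMSO blank; ofloxacin positive control. MIC = lowest concentration with no visible growth.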

Streptococcus agalactiae = test: Antibacterial activity against Streptococcus agalactiae CIP 103227 after 18 hrs by agar dilution method; conditions: ATCC 13813, 18 h; summary of the method: as §1
Enterococcus faecium [2] = test: Antibacterial activity against Enterococcus faecium N507 after 18 hrs by agar dilution method; conditions: N507, 18 h; summary of the method: as §1
Staphylococcus aureus [3] = test: Antibacterial activity against Staphylococcus aureus CIP 53156 after 18 hrs by agar dilution method; conditions: CIP 53156, 18 h; summary of the method: as §1
[4] = system: Enterococcus casseliflavus; test: Antibacterial activity against Enterococcus casseliflavus CIP 103018 after 18 hrs by agar dilution method; conditions: CIP 103018, 18 h; summary of the method: as §1
Enterococcus hirae = test: Antibacterial activity against Enterococcus hirae CIP 5855 after 18 hrs by agar dilution method; conditions: CIP 5855, 18 h; summary of the method: as §1
Staphylococcus aureus [5] = test: Antibacterial activity against Staphylococcus aureus ATCC 25923 after 18 hrs by agar dilution method; conditions: ATCC 25923, 18 h; summary of the method: as §1
Enterococcus faecium [6] = test: Antibacterial activity against Enterococcus faecium N490 after 18 hrs by agar dilution method; conditions: N490, 18 h; summary of the method: as §1
Bacillus cereus [7] = test: Antibacterial activity against Bacillus cereus N258 after 18 hrs by agar dilution method; conditions: N258, 18 h; summary of the method: as §1
Bacillus cereus [8] = test: Antibacterial activity against Bacillus cereus CIP 6624 after 18 hrs by agar dilution method; conditions: CIP 6624, 18 h; summary of the method: as §1
Enterococcus faecalis [9] = test: Antibacterial activity against Enterococcus faecalis N518 after 18 hrs by agar dilution method; conditions: N518, 18 h; summary of the method: as §1
Enterococcus durans = test: Antibacterial activity against Enterococcus durans CIP 104999 after 18 hrs by agar dilution method; conditions: CIP 104999, 18 h; summary of the method: as §1
[10] = system: Staphylococcus lugdunensis; test: Antibacterial activity against Staphylococcus lugdunensis ATCC 43809 after 18 hrs by agar dilution method; conditions: ATCC 43809, 18 h; summary of the method: as §1
[11] = system: Staphylococcus haemolyticus; test: Antibacterial activity against Staphylococcus haemolyticus CIP 8156 after 18 hrs by agar dilution method; conditions: CIP 8156, 18 h; summary of the method: as §1
Staphylococcus aureus [12] = test: Antibacterial activity against Staphylococcus aureus CRBIP 2121 after 18 hrs by agar dilution method; conditions: CRBIP 2121, 18 h; summary of the method: as §1
[13] = system: Staphylococcus epidermidis; test: Antibacterial activity against Staphylococcus epidermidis CIP 53124 after 18 hrs by agar dilution method; conditions: CIP 53124, 18 h; summary of the method: as §1
Enterococcus faecalis [14] = test: Antibacterial activity against Enterococcus faecalis N491 after 18 hrs by agar dilution method; conditions: N491, 18 h; summary of the method: as §1
Bacillus cereus [15] = test: Antibacterial activity against Bacillus cereus N349 after 18 hrs by agar dilution method; conditions: N349, 18 h; summary of the method: as §1
Enterococcus faecium [16] = test: Antibacterial activity against Enterococcus faecium N733 after 18 hrs by agar dilution method; conditions: N733, 18 h; summary of the method: as §1
Staphylococcus aureus [17] = test: Antibacterial activity against Staphylococcus aureus CIP 483 after 18 hrs by agar dilution method; conditions: CIP 483, 18 h; summary of the method: as §1
Bacillus cereus [18] = test: Antibacterial activity against Bacillus cereus N190 after 18 hrs by agar dilution method; conditions: N190, 18 h; summary of the method: as §1
Mammaliicoccus sciuri = test: Antibacterial activity against Staphylococcus sciuri N993 after 18 hrs by agar dilution method; conditions: N993, 18 h; summary of the method: as §1
[19] = system: Staphylococcus saprophyticus; test: Antibacterial activity against Staphylococcus saprophyticus CIP 76125 after 18 hrs by agar dilution method; conditions: CIP 76125, 18 h; summary of the method: as §1
Bacillus spizizenii = test: Antibacterial activity against Bacillus subtilis ATCC 6633 after 18 hrs by agar dilution method; conditions: ATCC 6633, 18 h; summary of the method: as §1
Listeria innocua = test: Antibacterial activity against Listeria innocua E044 after 18 hrs by agar dilution method; conditions: E044, 18 h; summary of the method: as §1
Staphylococcus aureus [20] = test: Antibacterial activity against Staphylococcus aureus ATCC 9144 oxford after 18 hrs by agar dilution method; summary of the method: as §1
Enterococcus faecium [21] = test: Antibacterial activity against Enterococcus faecium N823 after 18 hrs by agar dilution method; conditions: N823, 18 h; summary of the method: as §1
Listeria monocytogenes [22] = test: Antibacterial activity against Listeria monocytogenes CIP 103575 after 18 hrs by agar dilution method; conditions: CIP 103575, 18 h; summary of the method: as §1
Listeria monocytogenes [23] = test: Antibacterial activity against Listeria monocytogenes N836 after 18 hrs by agar dilution method; conditions: N836, 18 h; summary of the method: as §1
Staphylococcus aureus [24] = test: Antibacterial activity against Staphylococcus aureus CIP 53154 after 18 hrs by agar dilution method; conditions: CIP 53154, 18 h; summary of the method: as §1
Enterococcus faecalis [25] = test: Antibacterial activity against Enterococcus faecalis N520 after 18 hrs by agar dilution method; conditions: N520, 18 h; summary of the method: as §1
Enterococcus avium = test: Antibacterial activity against Enterococcus avium CIP 104053 after 18 hrs by agar dilution method; conditions: CIP 104053, 18 h; summary of the method: as §1
[26] = system: Staphylococcus saprophyticus; test: Antibacterial activity against Staphylococcus saprophyticus E260 after 18 hrs by agar dilution method; conditions: E260, 18 h; summary of the method: as §1
Enterococcus gallinarum [27] = test: Antibacterial activity against Enterococcus gallinarum N492 after 18 hrs by agar dilution method; conditions: N492, 18 h; summary of the method: as §1
Corynebacterium striatum = test: Antibacterial activity against Corynebacterium striatum N840 after 18 hrs by agar dilution method; conditions: N840, 18 h; summary of the method: as §1
Listeria monocytogenes [28] = test: Antibacterial activity against Listeria monocytogenes N783 after 18 hrs by agar dilution method; conditions: N783, 18 h; summary of the method: as §1
[29] = system: Staphylococcus intermedius; test: Antibacterial activity against Staphylococcus intermedius N987 after 18 hrs by agar dilution method; conditions: N987, 18 h; summary of the method: as §1
Enterococcus gallinarum [30] = test: Antibacterial activity against Enterococcus gallinarum CIP 105985 after 18 hrs by agar dilution method; conditions: CIP 105985, 18 h; summary of the method: as §1
Enterococcus faecalis [31] = test: Antibacterial activity against Enterococcus faecalis CIP 103214 after 18 hrs by agar dilution method; conditions: CIP 103214, 18 h; summary of the method: as §1
Enterococcus gallinarum [32] = test: Antibacterial activity against Enterococcus gallinarum N489 after 18 hrs by agar dilution method; conditions: N489, 18 h; summary of the method: as §1
[33] = system: Enterococcus casseliflavus; test: Antibacterial activity against Enterococcus casseliflavus N487 after 18 hrs by agar dilution method; conditions: N487, 18 h; summary of the method: as §1
Staphylococcus aureus [34] = test: Antibacterial activity against Staphylococcus aureus CIP 7625 after 18 hrs by agar dilution method; conditions: CIP 7625, 18 h; summary of the method: as §1
Enterococcus faecium [35] = test: Antibacterial activity against Enterococcus faecium CIP 107387 after 18 hrs by agar dilution method; conditions: CIP 107387, 18 h; summary of the method: as §1
Staphylococcus aureus [36] = test: Antibacterial activity against Staphylococcus aureus CIP 5710 after 18 hrs by agar dilution method; conditions: CIP 5710, 18 h; summary of the method: as §1
Enterococcus faecium [37] = test: Antibacterial activity against Enterococcus faecium CIP 103014 after 18 hrs by agar dilution method; conditions: CIP 103014, 18 h; summary of the method: as §1
Enterococcus faecalis [38] = test: Antibacterial activity against Enterococcus faecalis CIP 104676 after 18 hrs by agar dilution method; conditions: CIP 104676, 18 h; summary of the method: as §1

O=C(N[C@H](CO)[C@H](O)c1ccc([N+](=O)[O-])cc1)C(Cl)Cl [CHLORAMPHENICOL]
MIC (Listeria monocytogenes [1]): 25 µM (≈ 8.08 µg/mL) | MIC (Streptococcus agalactiae): 3 µM (≈ 0.969 µg/mL) | MIC (Enterococcus faecium [2]): 25 µM (≈ 8.08 µg/mL) | MIC (Staphylococcus aureus [3]): 12 µM (≈ 3.88 µg/mL) | MIC [4]: 25 µM (≈ 8.08 µg/mL) | MIC (Enterococcus hirae): 12 µM (≈ 3.88 µg/mL) | MIC (Staphylococcus aureus [5]): 25 µM (≈ 8.08 µg/mL) | MIC (Enterococcus faecium [6]): 12 µM (≈ 3.88 µg/mL) | MIC (Bacillus cereus [7]): 6 µM (≈ 1.94 µg/mL) | MIC (Bacillus cereus [8]): 6 µM (≈ 1.94 µg/mL) | MIC (Enterococcus faecalis [9]): 25 µM (≈ 8.08 µg/mL) | MIC (Enterococcus durans): 12 µM (≈ 3.88 µg/mL) | MIC [10]: 12 µM (≈ 3.88 µg/mL) | MIC [11]: 6 µM (≈ 1.94 µg/mL) | MIC (Staphylococcus aureus [12]): 12 µM (≈ 3.88 µg/mL) | MIC [13]: 6 µM (≈ 1.94 µg/mL) | MIC (Enterococcus faecalis [14]): 12 µM (≈ 3.88 µg/mL) | MIC (Bacillus cereus [15]): 6 µM (≈ 1.94 µg/mL) | MIC (Enterococcus faecium [16]): 12 µM (≈ 3.88 µg/mL) | MIC (Staphylococcus aureus [17]): 12 µM (≈ 3.88 µg/mL) | MIC (Bacillus cereus [18]): 6 µM (≈ 1.94 µg/mL) | MIC (Mammaliicoccus sciuri): 12 µM (≈ 3.88 µg/mL) | MIC [19]: 25 µM (≈ 8.08 µg/mL) | MIC (Bacillus spizizenii): 12 µM (≈ 3.88 µg/mL) | MIC (Listeria innocua): 12 µM (≈ 3.88 µg/mL) | MIC (Staphylococcus aureus [20]): 12 µM (≈ 3.88 µg/mL) | MIC (Enterococcus faecium [21]): 25 µM (≈ 8.08 µg/mL) | MIC (Listeria monocytogenes [22]): 25 µM (≈ 8.08 µg/mL) | MIC (Listeria monocytogenes [23]): 12 µM (≈ 3.88 µg/mL) | MIC (Staphylococcus aureus [24]): 12 µM (≈ 3.88 µg/mL) | MIC (Enterococcus faecalis [25]): 200 µM (≈ 64.6 µg/mL) | MIC (Enterococcus avium): 12 µM (≈ 3.88 µg/mL) | MIC [26]: 25 µM (≈ 8.08 µg/mL) | MIC (Enterococcus gallinarum [27]): 25 µM (≈ 8.08 µg/mL) | MIC (Corynebacterium striatum): 50 µM (≈ 16.2 µg/mL) | MIC (Listeria monocytogenes [28]): 12 µM (≈ 3.88 µg/mL) | MIC [29]: 25 µM (≈ 8.08 µg/mL) | MIC (Enterococcus gallinarum [30]): 12 µM (≈ 3.88 µg/mL) | MIC (Enterococcus faecalis [31]): 25 µM (≈ 8.08 µg/mL) | MIC (Enterococcus gallinarum [32]): 12 µM (≈ 3.88 µg/mL) | MIC [33]: 25 µM (≈ 8.08 µg/mL) | MIC (Staphylococcus aureus [34]): 25 µM (≈ 8.08 µg/mL) | MIC (Enterococcus faecium [35]): 12 µM (≈ 3.88 µg/mL) | MIC (Staphylococcus aureus [36]): 12 µM (≈ 3.88 µg/mL) | MIC (Enterococcus faecium [37]): 25 µM (≈ 8.08 µg/mL) | MIC (Enterococcus faecalis [38]): 200 µM (≈ 64.6 µg/mL)
